These results are taken from ChEMBL document CHEMBL5029150, “Controlling Intramolecular Interactions in the Design of Selective, High-Affinity Ligands for the CREBBP Bromodomain” (J Med Chem, 2021).

The source made the active and inactive calls. No cut-off for these calls is given here.

By inhibition is commonly meant the drop in the measured response relative to a control, in per cent.

For assay [1], the target named is T1, Bromodomain-containing protein 4 (Homo sapiens, UniProt O60885). As to the kind of experiment: Binding affinity to human BRD4 bromodomain 1 assessed as dissociation constant by ITC assay.
In assay [2] the target is T1, Bromodomain-containing protein 4. As to the kind of experiment: Binding affinity to human BRD4 bromodomain 1 assessed as dissociation constant up to 1 uM by BROMOscan assay. To be noted: dose microM <=1. In outline: (§1)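 BROMOscan competition binding panel of 12 phylogenetically diverse bromodomains, including the CREBBP and EP300 bromodomains.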
In assay [3] the target is T2, Bromodomain-containing protein 7 (Homo sapiens) (UniProt Q9NPI1).
T2 sequence (whole entry): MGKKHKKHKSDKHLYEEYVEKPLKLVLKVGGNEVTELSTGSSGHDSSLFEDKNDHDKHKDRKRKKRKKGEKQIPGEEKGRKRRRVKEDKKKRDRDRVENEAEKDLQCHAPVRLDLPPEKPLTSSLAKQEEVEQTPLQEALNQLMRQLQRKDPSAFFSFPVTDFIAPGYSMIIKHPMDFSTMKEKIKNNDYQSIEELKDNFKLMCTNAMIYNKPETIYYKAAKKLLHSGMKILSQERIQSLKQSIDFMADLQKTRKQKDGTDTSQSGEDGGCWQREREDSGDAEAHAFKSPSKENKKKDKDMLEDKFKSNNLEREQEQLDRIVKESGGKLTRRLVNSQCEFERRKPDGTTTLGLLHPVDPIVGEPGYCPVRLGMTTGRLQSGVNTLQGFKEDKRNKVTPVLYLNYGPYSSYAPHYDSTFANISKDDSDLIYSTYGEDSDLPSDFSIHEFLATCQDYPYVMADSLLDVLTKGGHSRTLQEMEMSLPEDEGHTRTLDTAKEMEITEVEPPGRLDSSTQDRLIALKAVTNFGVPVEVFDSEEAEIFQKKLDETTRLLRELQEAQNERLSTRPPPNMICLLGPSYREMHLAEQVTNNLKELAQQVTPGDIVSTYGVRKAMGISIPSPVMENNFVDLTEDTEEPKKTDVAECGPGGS
As to the kind of experiment: Binding affinity to human BRD7 assessed as dissociation constant up to 1 uM by BROMOscan assay. To be noted: dose microM <=1. In outline:
as §1

Assay [4] addresses T3, Bromodomain-containing protein 9 (Homo sapiens) (UniProt Q9H8M2).
T3 sequence (whole entry): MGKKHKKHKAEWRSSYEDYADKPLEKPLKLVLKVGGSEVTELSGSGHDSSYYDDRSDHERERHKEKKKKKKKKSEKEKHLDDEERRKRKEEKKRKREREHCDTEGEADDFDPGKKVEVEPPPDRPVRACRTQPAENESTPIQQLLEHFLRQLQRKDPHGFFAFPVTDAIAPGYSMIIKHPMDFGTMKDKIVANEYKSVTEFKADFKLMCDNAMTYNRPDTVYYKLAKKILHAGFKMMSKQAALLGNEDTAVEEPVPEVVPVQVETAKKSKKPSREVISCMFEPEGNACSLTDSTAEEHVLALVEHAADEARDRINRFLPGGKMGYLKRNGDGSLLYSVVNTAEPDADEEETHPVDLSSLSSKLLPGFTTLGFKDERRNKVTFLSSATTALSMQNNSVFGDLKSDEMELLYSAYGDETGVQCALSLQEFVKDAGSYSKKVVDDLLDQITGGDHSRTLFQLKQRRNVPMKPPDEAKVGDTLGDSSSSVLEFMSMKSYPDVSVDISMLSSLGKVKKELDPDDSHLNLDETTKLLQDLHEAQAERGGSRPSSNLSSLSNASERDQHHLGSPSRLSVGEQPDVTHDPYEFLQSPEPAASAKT
As to the kind of experiment: Binding affinity to human BRD9 assessed as dissociation constant up to 1 uM by BROMOscan assay. Conditions: dose microM <=1. In outline: as §1

Assay [5] concerns the target Histone acetyltransferase KAT2B (Homo sapiens) (UniProt Q92831). As to the kind of experiment: Binding affinity to human PCAF assessed as dissociation constant up to 1 uM by BROMOscan assay. Conditions: dose microM <=1. In short, it runs like this: as §1
Assay [6] deals with Transcription initiation factor TFIID subunit 1 (Homo sapiens) (UniProt P21675). As to the kind of experiment: Binding affinity to human TAF1 bromo domain 2 assessed as dissociation constant up to 1 uM by BROMOscan assay. To be noted: dose microM <=1. In short, it runs like this: as §1
Sequence of Transcription initiation factor TFIID subunit 1 (Homo sapiens) (P21675 whole entry, the tested form may be a part): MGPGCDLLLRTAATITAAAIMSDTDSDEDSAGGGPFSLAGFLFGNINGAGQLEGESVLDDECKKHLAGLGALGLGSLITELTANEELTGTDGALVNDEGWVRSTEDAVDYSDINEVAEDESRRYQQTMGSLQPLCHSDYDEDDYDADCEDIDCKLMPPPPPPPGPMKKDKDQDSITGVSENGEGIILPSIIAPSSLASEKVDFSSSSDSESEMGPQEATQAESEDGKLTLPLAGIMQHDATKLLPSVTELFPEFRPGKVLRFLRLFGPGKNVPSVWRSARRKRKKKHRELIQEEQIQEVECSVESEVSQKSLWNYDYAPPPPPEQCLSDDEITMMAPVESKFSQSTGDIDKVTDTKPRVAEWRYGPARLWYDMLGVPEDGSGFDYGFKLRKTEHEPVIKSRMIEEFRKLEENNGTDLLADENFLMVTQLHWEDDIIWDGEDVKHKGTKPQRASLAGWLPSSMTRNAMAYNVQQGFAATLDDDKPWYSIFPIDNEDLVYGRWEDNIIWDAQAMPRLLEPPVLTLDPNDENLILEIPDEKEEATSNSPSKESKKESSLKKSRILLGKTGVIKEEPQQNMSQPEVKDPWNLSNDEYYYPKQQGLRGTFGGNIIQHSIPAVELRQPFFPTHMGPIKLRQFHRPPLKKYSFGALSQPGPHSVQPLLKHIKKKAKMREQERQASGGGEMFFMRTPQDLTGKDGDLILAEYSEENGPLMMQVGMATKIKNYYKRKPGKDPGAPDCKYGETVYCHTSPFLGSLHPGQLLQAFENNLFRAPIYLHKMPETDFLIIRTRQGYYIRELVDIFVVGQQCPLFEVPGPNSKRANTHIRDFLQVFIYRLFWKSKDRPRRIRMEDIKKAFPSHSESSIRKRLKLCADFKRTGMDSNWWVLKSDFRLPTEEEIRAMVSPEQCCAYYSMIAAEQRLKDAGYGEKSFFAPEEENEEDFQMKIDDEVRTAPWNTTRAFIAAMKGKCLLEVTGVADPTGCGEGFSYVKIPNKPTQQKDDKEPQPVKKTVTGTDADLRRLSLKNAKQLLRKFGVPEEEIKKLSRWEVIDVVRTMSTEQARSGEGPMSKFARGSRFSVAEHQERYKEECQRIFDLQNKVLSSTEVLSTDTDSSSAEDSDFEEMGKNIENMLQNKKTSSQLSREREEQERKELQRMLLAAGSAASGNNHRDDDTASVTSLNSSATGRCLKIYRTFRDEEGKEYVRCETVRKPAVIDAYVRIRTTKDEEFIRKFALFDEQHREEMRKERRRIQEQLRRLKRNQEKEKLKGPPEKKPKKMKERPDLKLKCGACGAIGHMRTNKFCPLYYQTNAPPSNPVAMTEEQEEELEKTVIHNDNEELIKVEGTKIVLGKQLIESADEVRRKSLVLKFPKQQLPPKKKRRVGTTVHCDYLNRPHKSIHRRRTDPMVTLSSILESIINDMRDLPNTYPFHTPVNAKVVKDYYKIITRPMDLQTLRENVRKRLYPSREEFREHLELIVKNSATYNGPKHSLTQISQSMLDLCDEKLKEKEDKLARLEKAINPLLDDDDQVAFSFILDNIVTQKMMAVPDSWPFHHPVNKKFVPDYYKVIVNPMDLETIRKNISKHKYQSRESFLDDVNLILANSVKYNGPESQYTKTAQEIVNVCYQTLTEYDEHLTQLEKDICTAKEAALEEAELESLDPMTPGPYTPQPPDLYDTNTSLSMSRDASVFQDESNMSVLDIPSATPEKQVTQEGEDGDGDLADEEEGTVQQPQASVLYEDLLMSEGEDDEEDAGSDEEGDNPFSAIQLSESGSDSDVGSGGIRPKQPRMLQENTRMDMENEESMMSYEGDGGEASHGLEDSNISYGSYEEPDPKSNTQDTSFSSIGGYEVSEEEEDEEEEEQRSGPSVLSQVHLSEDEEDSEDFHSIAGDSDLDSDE
Assay [7] deals with T4, Transcription intermediary factor 1-alpha (Homo sapiens) (UniProt O15164).
T4 sequence (whole entry): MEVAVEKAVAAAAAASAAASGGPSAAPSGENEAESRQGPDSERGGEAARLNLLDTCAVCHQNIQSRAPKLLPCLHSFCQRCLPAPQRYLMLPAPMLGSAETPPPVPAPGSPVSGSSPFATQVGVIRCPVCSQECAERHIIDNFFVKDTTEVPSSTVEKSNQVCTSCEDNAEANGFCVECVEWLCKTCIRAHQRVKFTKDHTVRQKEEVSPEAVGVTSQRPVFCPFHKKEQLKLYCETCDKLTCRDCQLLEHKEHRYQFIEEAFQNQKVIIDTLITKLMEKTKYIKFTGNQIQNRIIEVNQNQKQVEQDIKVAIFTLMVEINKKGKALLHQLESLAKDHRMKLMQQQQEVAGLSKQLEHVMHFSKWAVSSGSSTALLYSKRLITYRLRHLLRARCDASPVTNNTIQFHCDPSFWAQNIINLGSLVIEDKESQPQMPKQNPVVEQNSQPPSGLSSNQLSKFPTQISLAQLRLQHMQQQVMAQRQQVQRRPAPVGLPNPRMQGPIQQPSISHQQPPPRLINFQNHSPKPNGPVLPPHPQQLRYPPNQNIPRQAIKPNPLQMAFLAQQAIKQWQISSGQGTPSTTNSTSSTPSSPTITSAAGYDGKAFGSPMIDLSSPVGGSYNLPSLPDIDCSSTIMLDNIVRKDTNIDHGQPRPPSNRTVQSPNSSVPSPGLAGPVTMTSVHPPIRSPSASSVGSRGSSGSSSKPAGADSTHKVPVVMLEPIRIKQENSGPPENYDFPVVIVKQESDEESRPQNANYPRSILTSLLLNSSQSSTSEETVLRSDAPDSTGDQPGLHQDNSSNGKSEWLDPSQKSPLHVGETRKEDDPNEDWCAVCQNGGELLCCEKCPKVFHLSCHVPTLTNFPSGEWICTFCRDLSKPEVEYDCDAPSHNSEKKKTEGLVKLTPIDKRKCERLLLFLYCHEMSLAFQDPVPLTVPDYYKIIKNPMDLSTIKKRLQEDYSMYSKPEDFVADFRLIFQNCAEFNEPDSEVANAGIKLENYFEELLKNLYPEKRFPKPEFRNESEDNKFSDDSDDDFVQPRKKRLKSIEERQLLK
As to the kind of experiment: Binding affinity to human TRIM24 assessed as dissociation constant up to 1 uM by BROMOscan assay. Conditions: dose microM <=1. In outline: as §1

Assay [8] concerns the target T5, CREB-binding protein/Histone acetyltransferase p300 (Homo sapiens) (UniProt Q09472+Q92793). As to the kind of experiment: Inhibition of CREBBP/EP300 in human HCT-116 cells assessed as reduction in c-Myc protein expression at 10 uM for 6 hrs by Western blot analysis. Type of assay: cell-based. In outline:
(§2)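 HCT116 human colorectal cancer cells were exposed to ligand at 10 μM for 6, 16 or 24 h. c-Myc, H3K18Ac and H3K27Ac levels were read by western blot, with acetylation marks expressed relative to the t = 0 level.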
(A western blot detects proteins with antibodies after separation by electrophoresis.)

The target of assay [9] is T5, CREB-binding protein/Histone acetyltransferase p300 (Homo sapiens). As to the kind of experiment: Inhibition of CREBBP/EP300 in human HCT-116 cells assessed as reduction in H3K27Ac at 10 uM for 24 hrs by Western blot analysis. Type of assay: cell-based. In outline: as §2

Sequence of Histone acetyltransferase KAT2B (Homo sapiens) (Q92831 whole entry, looked up, the tested form may be a part): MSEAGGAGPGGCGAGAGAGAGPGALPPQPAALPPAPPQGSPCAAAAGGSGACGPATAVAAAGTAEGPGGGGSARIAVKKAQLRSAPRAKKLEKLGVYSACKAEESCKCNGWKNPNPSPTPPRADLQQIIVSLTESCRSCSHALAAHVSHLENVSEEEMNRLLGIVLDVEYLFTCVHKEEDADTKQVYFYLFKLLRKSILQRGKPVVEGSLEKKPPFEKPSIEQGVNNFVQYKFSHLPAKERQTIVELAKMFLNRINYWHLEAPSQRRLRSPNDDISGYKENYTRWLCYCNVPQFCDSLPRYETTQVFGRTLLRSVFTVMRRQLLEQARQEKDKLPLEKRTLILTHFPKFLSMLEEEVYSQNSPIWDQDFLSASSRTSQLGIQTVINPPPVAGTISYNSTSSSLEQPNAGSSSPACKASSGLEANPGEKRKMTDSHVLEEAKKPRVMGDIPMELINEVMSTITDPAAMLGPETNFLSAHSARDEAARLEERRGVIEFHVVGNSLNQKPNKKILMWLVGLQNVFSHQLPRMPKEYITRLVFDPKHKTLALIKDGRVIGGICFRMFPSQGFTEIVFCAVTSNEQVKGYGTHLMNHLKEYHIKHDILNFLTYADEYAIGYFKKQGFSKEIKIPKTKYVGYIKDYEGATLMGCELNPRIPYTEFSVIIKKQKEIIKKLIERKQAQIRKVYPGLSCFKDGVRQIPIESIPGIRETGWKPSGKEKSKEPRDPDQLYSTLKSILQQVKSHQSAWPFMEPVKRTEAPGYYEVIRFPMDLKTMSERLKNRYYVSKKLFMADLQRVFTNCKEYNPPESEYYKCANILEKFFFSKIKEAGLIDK

On to `COc1ccc2c(c1)N(CCC/C=C/c1cccc3c1N[C@H](C)CC(=O)N3)CCC2`, for which the Kd result in assay [1] was “Not Active”. The outcome in assay [2], in [3], in assay [4], in assay [5], in assay [6] and in assay [7] was inactive. Besides, the inhibition result in assay [8] was “Active”. The inhibition in assay [9] was determined as 30%.

As to `COc1ccc2c(c1)N(CCC/C=C/c1cccc3c1N[C@@H](C)CC(=O)N3)CCC2`, the outcome in assay [2], in assay [3], in [4], in assay [5], in [6] and in [7] was inactive.
